Measurements published in PubChem BioAssay.
Results filed as inconclusive are left out.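 Rule for the calls, unless noted: active = RAM network inhibition above 8.4% in each of two replicates, 3 SD over the compound average; inconclusive = above 8.4% inhibition in only one replicate; inactive = 8.4% inhibition or less in each replicate.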

Columns and labels:
[1] = OD615 S. cerevisiae growth inhibition, permissive medium, pilot counter-assay, permissive growth control for S. cerevisiae lifespan shortening project (AID 705;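 active = growth inhibition above 25% in both replicates, a cutoff set 3 SD above the mean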); details: OD615, 24 h, at 10 µM, stronger effect = higher value
How it was run: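 Material: engineered DeaD yeast; compound dosing: one dose 10 µM, DMSO 0.25% final; measure: yeast growth inhibition indicated by reduced 24 h OD615; detection: OD615 turbidity read; incubation: cells pre-grown 4 h, then 24 h compound exposure, 30 °C humidified; medium: permissive synthetic complete medium with raffinose and galactose carbon sources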

[2] = Restrictive medium S. cerevisiae growth inhibition, OD615, pilot screen of yeast lifespan reduction project, restrictive growth control (AID 706;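 active = growth inhibition above a set limit, 3 SD over mean compound inhibition, in both replicates, cut at about 43% in these data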;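 note: modified DeaD lifespan yeast strain shifted to restrictive glucose medium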); details: OD615, 48 h, at 10 µM, stronger effect = higher value
How it was run: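 material = engineered S. cerevisiae DeaD strain | medium = glucose-based CSMM-D restrictive medium | times = 4 h pre-incubation, 48 h exposure at 30 °C | technique = OD615 absorbance reading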

[3] = viability gain of MRP-1-high H69AR cells under doxorubicin, pilot screen, MRP-1 activator project, CellTiter-Glo, duplicate (AID 807;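 active = viability increase at or above a cutoff of the median across tested compounds plus 3 SD, cut at about 8.5% in these data, passing the limit was not always enough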;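 note: compound pretreatment 18-22 h then 72 h combined with doxorubicin; 0% = doxorubicin alone and 100% = vehicle without doxorubicin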); details: H69AR viability with doxorubicin, CellTiter-Glo luminescence; at 10 µM; stronger effect = higher value
[4] = growth suppression of beta-catenin knockout HCT116, pilot screen, human colon tumor cells (AID 823;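 active = cell viability at or below a set limit in both duplicate runs, the limit being the all-compound median minus 4 SD, cut at about 23% in these data, passing the limit was not always enough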;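 note: 0% = wells killed by 20 µM Hyamine and 100% = untreated DMSO cell wells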); details: CellTiter-Glo, 60 h, at 10 µM, stronger effect = lower value
[5] = growth suppression of PTEN-deleted HCT116, pilot screen, cell-based, HCT116 clonal line, CellTiter-Glo (AID 824;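 active = viability at or below 27.92% in each of two runs, the all-compound median minus 4 SD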;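 note: 0% = 20 µM Hyamine control and 100% = vehicle cell control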); details: 60 h, at 10 µM, stronger effect = lower value
[6] = inhibitors of the yeast RAM network, pilot screen, dse1pr::URA3 reporter, 5-FOA selection (AID 869;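 active = inhibition over a set limit, the all-compound mean plus 3 SD, in both replicate runs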;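 note: 0% = DMSO wells with no growth and 100% = 10 µM 1-NA-PP1 with full growth; RAM network block rescues cells from 5-FOA so hits raise OD615 growth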); details: S. cerevisiae dse1pr::URA3 5-FOA growth, OD615, 2 d; at 10 µM; stronger effect = higher value; strain carries analog-sensitive mutant Cbk1 kinase
[7] = RAM signaling pathway blockade in yeast – S. cerevisiae, Pdr1DBD-CYC8 efflux-inhibited sensitized strain, primary screen (AID 1298);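 note: 0% = DMSO untreated cells without growth and 100% = 10 µM 1-NA-PP1 full growth; higher means more yeast growth rescued from 5-FOA killing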; details: S. cerevisiae cbk1-as DSE1-URA3 strain, 5-FOA growth OD615, 2 d; at 50 µM; stronger effect = higher value

CSc1nnc(Cn2c(=O)sc3ccccc32)n1-c1ccccc1C
inactive: growth inhibition [1] -14.4% | growth inhibition [2] -4% | viability increase [3] -2.05% | viability [4] 97.2% | viability [5] 96.7% | inhibition [6] 1.73% | RAM network inhibition [7] 2.76%

O=C(CSc1nnc(Cn2c(=O)sc3ccccc32)n1-c1ccccc1)N1CCCC1
inactive: growth inhibition [1] -8.58% | growth inhibition [2] -14.4% | viability increase [3] -1.4% | viability [4] 97.1% | viability [5] 97% | RAM network inhibition [7] 2.12%

Cc1cccc(Cn2c(SCCN3CCOCC3)nc3c2c(=O)n(C)c(=O)n3C)c1
inactive: growth inhibition [1] 1.68% | growth inhibition [2] 1.63% | viability increase [3] -2.36% | viability [4] 103% | viability [5] 91% | inhibition [6] 0.9% | RAM network inhibition [7] 5.93%

CC1CCCCN1C(=O)c1ccc(S(=O)(=O)N2CCCCC2C)cc1 (stereo unspecified)
inactive: growth inhibition [1] -5.29% | growth inhibition [2] -15.2% | viability increase [3] -2.45% | viability [4] 96.7% | viability [5] 95.6% | inhibition [6] 1.99% | RAM network inhibition [7] 2.28%

CCCCCCn1c(SCCOC)nc2c1c(=O)[nH]c(=O)n2C
inactive: growth inhibition [1] -2.79% | growth inhibition [2] -3.65% | viability increase [3] -0.71% | viability [4] 90.2% | viability [5] 85% | inhibition [6] 1.88% | RAM network inhibition [7] 9.09%

CCC(C(=O)N1CCN(c2cccc(Cl)c2)CC1)c1ccccc1 (stereo unspecified)
inactive: growth inhibition [1] 1.93% | growth inhibition [2] -5.71% | viability increase [3] -4.98% | viability [4] 57.7% | viability [5] 63% | RAM network inhibition [7] 8.74%

CCn1cc(CNC(=O)c2cc(Cl)ccc2OC)c(C)n1
inactive: growth inhibition [1] -4.3% | growth inhibition [2] -0.555% | viability increase [3] -0.95% | viability [4] 91% | viability [5] 92.2% | inhibition [6] -0.445% | RAM network inhibition [7] 3.38%

CCSC(C)CC1C/C(=N/O)c2c(CC)noc2C1 (stereo unspecified)
inactive: growth inhibition [1] -0.005% | growth inhibition [2] -4.39% | viability increase [3] 5.22% | viability [4] 93.6% | viability [5] 94.2% | RAM network inhibition [7] 0.17%

CC1=C(C(=O)OC2CCCCC2)C(c2ccco2)C2=C(CC(C)(C)CC2=O)N1 (stereo unspecified)
inactive: growth inhibition [1] -8.2% | growth inhibition [2] -8.91% | viability increase [3] -7.87% | viability [4] 64.8% | viability [5] 62.7% | inhibition [6] 0.115% | RAM network inhibition [7] 2.03%

O=C(NCCc1ccccc1)C1CCN(C(=O)c2sccc2-n2cccc2)CC1
inactive: growth inhibition [1] -0.295% | growth inhibition [2] -8.75% | viability increase [3] -1.15% | viability [4] 101% | viability [5] 93.8% | inhibition [6] 3.48% | RAM network inhibition [7] 4%

CC1(C)Cc2c(sc3c2c(=N)n(Cc2ccco2)c(=O)n3Cc2ccc(Cl)cc2)CO1
inactive: growth inhibition [1] -1.16% | growth inhibition [2] 6.14% | viability increase [3] -4.55% | viability [4] 79.9% | viability [5] 70.6% | inhibition [6] 1.69% | RAM network inhibition [7] 4.49%

Cc1cc(=S)cc(C)n1CCCn1ccnc1
inactive: growth inhibition [1] -1.13% | growth inhibition [2] -26.5% | viability increase [3] -0.81% | viability [4] 103% | viability [5] 99.7% | RAM network inhibition [7] 3.26%

NS(=O)(=O)c1ccc(CCNC2CC(=O)N(CCc3ccccc3)C2=O)cc1 (stereo unspecified)
inactive: growth inhibition [1] -14.1% | growth inhibition [2] -16% | viability increase [3] 1.79% | viability [4] 98% | viability [5] 99.9% | inhibition [6] 0.24% | RAM network inhibition [7] 1.42%

CCC(=O)N1c2ccccc2NC2=C(C(=O)CC(c3ccco3)C2)C1c1ccco1 (stereo unspecified)
inactive: growth inhibition [1] -7.69% | growth inhibition [2] 7.1% | viability increase [3] -1.65% | viability [4] 92.4% | viability [5] 92.4% | inhibition [6] 0.915% | RAM network inhibition [7] -0.58%

CCOc1ccc(C2CC(c3cccc(C)c3)n3nc(N)nc3N2)cc1 (stereo unspecified)
inactive: growth inhibition [1] 2.79% | growth inhibition [2] 11.8% | viability increase [3] -0.49% | viability [4] 91.7% | viability [5] 83.2% | inhibition [6] 1.02% | RAM network inhibition [7] 2.03%

O=C(Nc1nc2ccccc2s1)c1ccc(Cl)s1
inactive: growth inhibition [1] -14.7% | growth inhibition [2] -29.6% | viability increase [3] -3.11% | viability [4] 88.3% | viability [5] 77% | inhibition [6] 2.79% | RAM network inhibition [7] 1.32%

CCOc1ccccc1NC(=O)C1CCN(S(=O)(=O)c2cccc3cccnc23)CC1
inactive: growth inhibition [1] 1.06% | growth inhibition [2] -4.09% | viability increase [3] -3.97% | viability [4] 85.2% | viability [5] 80.9% | inhibition [6] 1.24% | RAM network inhibition [7] 1.72%

O=C(OCC1COc2ccccc2O1)c1c(F)cccc1F (stereo unspecified)
inactive: growth inhibition [1] -5.97% | growth inhibition [2] -0.835% | viability increase [3] 2.01% | viability [4] 93% | viability [5] 95.8% | RAM network inhibition [7] 7.73%
